# In ChEMBL document CHEMBL5247578, “Effective synthesis of benzimidazoles-imidazo[1,2-a]pyrazine conjugates: A comparative study of mono-and bis-benzimidazoles for antitumor activity” (Eur J Med Chem, 2019):
# How the values were obtained:
# 786-0 [1] = assay: Antiproliferative activity against human 786-0 cells assessed as cell growth at 0.00000001 M incubated for 48 hrs by SRB assay relative to control; format: functional; settings: dose 10 nM, read-out: Activity
# Outline: (§1)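 NCI-60 five-dose screen over 10^-4–10^-8 M (10-fold dilutions). Cells grown in RPMI 1640 with 5% FBS and 2 mM L-glutamine, seeded at 5,000–40,000 cells/well and preincubated 24 h. Drug from DMSO stock, 48 h at 37 °C, 5% CO2. Adherent cells TCA-fixed and stained with 0.4% SRB; A515 read. Percent growth = (Ti−Tz)/(C−Tz)×100, or (Ti−Tz)/Tz×100 when Ti<Tz.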
# EKVX = assay: Antiproliferative activity against human EKVX cells assessed as cell growth at 0.0000001 M incubated for 48 hrs by SRB assay relative to control; format: functional; settings: dose 100 nM, read-out: Activity
# Outline: (§2)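 NCI-60 five-dose screen (10^-4 to 10^-8 M). Cells grown in RPMI 1640 with 5% FBS and 2 mM L-glutamine, plated at 5,000-40,000 cells/well and preincubated 24 h. Drug given from DMSO stock, then 48 h at 37 °C, 5% CO2. For adherent lines, cells fixed with cold TCA, SRB-stained and read at 515 nm. Percent growth taken against time-zero and untreated control.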
# OVCAR-3 = assay: Antiproliferative activity against human OVCAR-3 cells assessed as cell growth at 0.00001 M incubated for 48 hrs by SRB assay relative to control; format: functional; settings: read-out: Activity
# 786-0 [2] = assay: Antiproliferative activity against human 786-0 cells assessed as cell growth at 0.0000001 M incubated for 48 hrs by SRB assay relative to control; format: functional; settings: dose 100 nM, read-out: Activity; outline: as §1
# HCT-116 [3] = assay: Growth inhibition against human HCT-116 cells incubated for 48 hrs by sulforhodamine B assay; format: functional
# BT-549 = assay: Growth inhibition against human BT-549 cells incubated for 48 hrs by sulforhodamine B assay; format: functional
# RPMI-8226 = assay: Antiproliferative activity against human RPMI-8226 cells assessed as cell growth at 0.00000001 M incubated for 48 hrs by SRB assay relative to control; format: functional; settings: dose 10 nM, read-out: Activity
# SF-539 [4] = assay: Growth inhibition against human SF-539 cells incubated for 48 hrs by sulforhodamine B assay; format: functional
# CCRF-CEM = assay: Antiproliferative activity against human CCRF-CEM cells assessed as cell growth at 0.0000001 M incubated for 48 hrs by SRB assay relative to control; format: functional; settings: dose 100 nM, read-out: Activity; outline: as §1
# SN12C = assay: Growth inhibition against human SN12C cells incubated for 48 hrs by sulforhodamine B assay; format: functional
# NCI-H522 [5] = assay: Antiproliferative activity against human NCI-H522 cells assessed as cell growth at 0.0000001 M incubated for 48 hrs by SRB assay relative to control; format: functional; settings: dose 100 nM, read-out: Activity
# SNB-19 = assay: Antiproliferative activity against human SNB-19 cells assessed as cell growth inhibition by measuring lethal concentration incubated for 48 hrs by sulforhodamine B assay; format: functional; settings: read-out: LC50 (the source's name)
# Outline: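 NCI-60 five-dose screen (10^-4 to 10^-8 M, 10-fold dilutions; DMSO stocks). Cells in RPMI 1640 with 5% FBS and 2 mM L-glutamine, preincubated 24 h, then exposed 48 h at 37 °C, 5% CO2. Fixed with cold TCA, stained with 0.4% SRB, absorbance read at 515 nm. Time-zero plates used as reference. LC50 taken from [(Ti-Tz)/Tz]×100 […].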
# NCI/ADR-RES = assay: Antiproliferative activity against human NCI/ADR-RES cells assessed as cell growth at 0.0000001 M incubated for 48 hrs by SRB assay relative to control; format: functional; settings: dose 100 nM, read-out: Activity
# A549 [6] = assay: Growth inhibition against human A549 cells assessed as total growth inhibitory concentration incubated for 48 hrs by sulforhodamine B assay; format: functional
# SK-MEL-5 = assay: Antiproliferative activity against human SK-MEL-5 cells assessed as cell growth at 0.0001 M incubated for 48 hrs by SRB assay relative to control; format: functional; settings: read-out: Activity
# RXF 393 = assay: Antiproliferative activity against human RXF 393 cells assessed as cell growth at 0.000001 M incubated for 48 hrs by SRB assay relative to control; format: functional; settings: read-out: Activity
# ACHN = assay: Antiproliferative activity against human ACHN cells assessed as cell growth inhibition by measuring lethal concentration incubated for 48 hrs by sulforhodamine B assay; format: functional; settings: read-out: LC50 (the source's name)
# NCI-H322M = assay: Growth inhibition against human NCI-H322M cells incubated for 48 hrs by sulforhodamine B assay; format: functional
# HCT-116 [7] = assay: Antiproliferative activity against human HCT-116 cells assessed as cell growth at 0.00000001 M incubated for 48 hrs by SRB assay relative to control; format: functional; settings: dose 10 nM, read-out: Activity; outline: as §2
# MCF7 = assay: Antiproliferative activity against human MCF7 cells assessed as cell growth at 0.000001 M incubated for 48 hrs by SRB assay relative to control; format: functional; settings: read-out: Activity
# DU-145 = assay: Antiproliferative activity against human DU-145 cells assessed as cell growth at 0.000001 M incubated for 48 hrs by SRB assay relative to control; format: functional; settings: read-out: Activity; outline: as §2
# SF-268 = assay: Antiproliferative activity against human SF-268 cells assessed as cell growth inhibition by measuring lethal concentration incubated for 48 hrs by sulforhodamine B assay; format: functional; settings: read-out: LC50 (the source's name)
# MDA-MB-468 = assay: Antiproliferative activity against human MDA-MB-468 cells assessed as cell growth at 0.00000001 M incubated for 48 hrs by SRB assay relative to control; format: functional; settings: dose 10 nM, read-out: Activity
# KM12 = assay: Antiproliferative activity against human KM12 cells assessed as cell growth at 0.0001 M incubated for 48 hrs by SRB assay relative to control; format: functional; settings: read-out: Activity
# SW-620 = assay: Antiproliferative activity against human SW620 cells assessed as cell growth at 0.00000001 M incubated for 48 hrs by SRB assay relative to control; format: functional; settings: dose 10 nM, read-out: Activity
# UACC-257 = assay: Growth inhibition against human UACC-257 cells assessed as total growth inhibitory concentration incubated for 48 hrs by sulforhodamine B assay; format: functional
# SF-539 [8] = assay: Antiproliferative activity against human SF-539 cells assessed as cell growth at 0.000001 M incubated for 48 hrs by SRB assay relative to control; format: functional; settings: read-out: Activity
# NCI-H522 [9] = assay: Growth inhibition against human NCI-H522 cells incubated for 48 hrs by sulforhodamine B assay; format: functional
# A549 [10] = assay: Antiproliferative activity against human A549 cells assessed as cell growth at 0.00001 M incubated for 48 hrs by SRB assay relative to control; format: functional; settings: read-out: Activity; outline: as §1
# HCC 2998 = assay: Antiproliferative activity against human HCC 2998 cells assessed as cell growth inhibition by measuring lethal concentration incubated for 48 hrs by sulforhodamine B assay; format: functional; settings: read-out: LC50 (the source's name)
# Albumin = Albumin (Bos taurus, UniProt P02769); assay: Binding affinity to bovine serum albumin assessed as binding constant by Stern-Volmer equation based fluorescence spectroscopic method; settings: cattle
# T47D = assay: Antiproliferative activity against human T47D cells assessed as cell growth at 0.000001 M incubated for 48 hrs by SRB assay relative to control; format: functional; settings: read-out: Activity
# NCI-H226 = assay: Growth inhibition against human NCI-H226 cells incubated for 48 hrs by sulforhodamine B assay; format: functional
# NCI-H460 = assay: Antiproliferative activity against human NCI-H460 cells assessed as cell growth at 0.000001 M incubated for 48 hrs by SRB assay relative to control; format: functional; settings: read-out: Activity
# Albumin, sequence (P02769 whole entry): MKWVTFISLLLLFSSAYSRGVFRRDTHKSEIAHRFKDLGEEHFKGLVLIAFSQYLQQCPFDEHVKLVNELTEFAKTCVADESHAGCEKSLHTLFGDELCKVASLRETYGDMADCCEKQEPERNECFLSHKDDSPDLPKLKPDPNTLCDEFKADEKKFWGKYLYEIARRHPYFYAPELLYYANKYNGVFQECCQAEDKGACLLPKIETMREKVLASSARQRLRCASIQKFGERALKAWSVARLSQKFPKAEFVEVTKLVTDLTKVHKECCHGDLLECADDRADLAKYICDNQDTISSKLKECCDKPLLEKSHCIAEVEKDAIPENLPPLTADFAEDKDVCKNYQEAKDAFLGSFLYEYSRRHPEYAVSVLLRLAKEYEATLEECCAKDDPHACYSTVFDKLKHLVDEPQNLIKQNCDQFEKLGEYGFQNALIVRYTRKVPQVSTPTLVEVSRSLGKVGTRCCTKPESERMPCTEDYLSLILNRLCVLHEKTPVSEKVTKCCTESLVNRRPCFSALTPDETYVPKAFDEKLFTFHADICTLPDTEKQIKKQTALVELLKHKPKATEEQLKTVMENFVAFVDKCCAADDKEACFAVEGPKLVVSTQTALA
SMILES,growth at 0.01 µM (786-0 [1]),growth at 0.1 µM (EKVX),growth at 10 µM (OVCAR-3),growth at 0.1 µM (786-0 [2]),GI50 (HCT-116 [3]),GI50 (BT-549),growth at 0.01 µM (RPMI-8226),GI50 (SF-539 [4]),growth at 0.1 µM (CCRF-CEM),GI50 (SN12C),growth at 0.1 µM (NCI-H522 [5]),CC50 (SNB-19),growth at 0.1 µM (NCI/ADR-RES),TGI (A549 [6]),growth at 100 µM (SK-MEL-5),growth at 1 µM (RXF 393),CC50 (ACHN),GI50 (NCI-H322M),growth at 0.01 µM (HCT-116 [7]),growth at 1 µM (MCF7),also measured
c1ccc(Cn2cnc3ccc(-c4nc(-c5ccc6c(c5)ncn6C5CCCCC5)cn5ccnc45)cc32)cc1,86%,91%,-29%,86%,1070 nM,1200 nM,108%,1060 nM,113%,2270 nM,90%,> 100000 nM,97%,4970 nM,-46%,62%,> 100000 nM,3050 nM,89%,87%,growth at 1 µM (DU-145): 93%; CC50 (SF-268): > 100000 nM; growth at 0.01 µM (MDA-MB-468): 100%; growth at 100 µM (KM12): -7%; growth at 0.01 µM (SW-620): 100%; TGI (UACC-257): 4310 nM; growth at 1 µM (SF-539 [8]): 53%; GI50 (NCI-H522 [9]): 2030 nM; growth at 10 µM (A549 [10]): -46%; CC50 (HCC 2998): 6120 nM; Kb (Albumin): 1.08 10^5/M; growth at 1 µM (T47D): 61%; GI50 (NCI-H226): 2930 nM; growth at 1 µM (NCI-H460): 96%
COc1ccc(-c2cn3ccnc3c(-c3ccc4ncn(C5CCCCC5)c4c3)n2)cc1,87%,89%,10%,93%,399 nM,410 nM,104%,569 nM,107%,2110 nM,87%,> 100000 nM,94%,> 100000 nM,-31%,57%,> 100000 nM,> 100000 nM,95%,40%,growth at 1 µM (DU-145): 51%; CC50 (SF-268): > 100000 nM; growth at 0.01 µM (MDA-MB-468): 93%; growth at 100 µM (KM12): 10%; growth at 0.01 µM (SW-620): 98%; TGI (UACC-257): > 100000 nM; growth at 1 µM (SF-539 [8]): 35%; GI50 (NCI-H522 [9]): 424 nM; growth at 10 µM (A549 [10]): 14%; CC50 (HCC 2998): > 100000 nM; Kb (Albumin): 4.68 10^5/M; growth at 1 µM (T47D): 45%; GI50 (NCI-H226): 2970 nM; growth at 1 µM (NCI-H460): 35%
